Assay results: ChEMBL document CHEMBL1687785, “ampG gene of Pseudomonas aeruginosa and its role in β-lactamase expression” (2010)
≈ marks a conversion by molar mass, not a printed value.

Assays:
Type in all cases: functional
[1] = tested on: Pseudomonas aeruginosa; assay: Antimicrobial activity against Pseudomonas aeruginosa isolate 1 obtained from cystic fibrosis patients after 16 to 20 hrs by broth microdilution method in presence of 120 uM carbonyl cyanide m-chlorophenyl-hydrazone
How it was run: (§1)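 CLSI broth microdilution in Mueller-Hinton broth with CCCP added from a 10 mM DMSO stock to 120 μM final, alongside 2-fold serial antibiotic dilutions. Inoculum from starter cultures grown to OD600 0.5. MIC is the lowest concentration preventing growth after 16-20 h at 37°C. Triplicate.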

[2] = tested on: Pseudomonas aeruginosa; assay: Antimicrobial activity against Pseudomonas aeruginosa isolate 1 obtained from cystic fibrosis patients after 16 to 20 hrs by broth microdilution method
How it was run: (§2)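 CLSI broth microdilution: 2-fold serial antibiotic dilutions in Mueller-Hinton broth, inoculated with about 10^4 cells per 100 μl from starter cultures grown to OD600 0.5. MIC is the lowest concentration preventing growth after 16-20 h at 37°C. Triplicate.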

[3] = tested on: Pseudomonas aeruginosa; assay: Antimicrobial activity against Pseudomonas aeruginosa isolate 2 obtained from cystic fibrosis patients after 16 to 20 hrs by broth microdilution method in presence of 120 uM carbonyl cyanide m-chlorophenyl-hydrazone
How it was run: (§3)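 CLSI broth microdilution in Mueller-Hinton broth with serial antibiotic dilutions. CCCP was added from a 10 mM DMSO stock to 120 μM final, then the bacterial culture was added as inoculum (about 10^4 cells from OD600 0.5 starter cultures). MIC was the lowest concentration preventing growth after 16 to 20 h at 37°C, run in triplicate.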

[4] = tested on: Pseudomonas aeruginosa; assay: Antimicrobial activity against Pseudomonas aeruginosa isolate 2 obtained from cystic fibrosis patients after 16 to 20 hrs by broth microdilution method
How it was run: (§4)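 CLSI broth microdilution in Mueller-Hinton broth, serial 2-fold antibiotic dilutions. Inoculum about 10^4 cells per well, taken from starter cultures grown to OD600 0.5. MIC was the lowest antibiotic concentration preventing growth after 16 to 20 h at 37°C. Each MIC was determined in triplicate.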

[5] = tested on: Pseudomonas aeruginosa; assay: Antimicrobial activity against Pseudomonas aeruginosa isolate 3 obtained from cystic fibrosis patients after 16 to 20 hrs by broth microdilution method in presence of 120 uM carbonyl cyanide m-chlorophenyl-hydrazone; how it was run: as §3
[6] = tested on: Pseudomonas aeruginosa; assay: Antimicrobial activity against Pseudomonas aeruginosa isolate 3 obtained from cystic fibrosis patients after 16 to 20 hrs by broth microdilution method; how it was run: as §4
[7] = tested on: Pseudomonas aeruginosa; assay: Antimicrobial activity against Pseudomonas aeruginosa isolate 4 obtained from cystic fibrosis patients after 16 to 20 hrs by broth microdilution method in presence of 120 uM carbonyl cyanide m-chlorophenyl-hydrazone; how it was run: as §3
[8] = tested on: Pseudomonas aeruginosa; assay: Antimicrobial activity against Pseudomonas aeruginosa isolate 4 obtained from cystic fibrosis patients after 16 to 20 hrs by broth microdilution method; how it was run: as §4
[9] = tested on: Pseudomonas aeruginosa; assay: Antimicrobial activity against Pseudomonas aeruginosa isolate 5 obtained from cystic fibrosis patients after 16 to 20 hrs by broth microdilution method in presence of 120 uM carbonyl cyanide m-chlorophenyl-hydrazone; how it was run: as §3
[10] = tested on: Pseudomonas aeruginosa; assay: Antimicrobial activity against Pseudomonas aeruginosa isolate 5 obtained from cystic fibrosis patients after 16 to 20 hrs by broth microdilution method; how it was run: as §4
[11] = tested on: Pseudomonas aeruginosa; assay: Antimicrobial activity against Pseudomonas aeruginosa isolate 6 obtained from cystic fibrosis patients after 16 to 20 hrs by broth microdilution method in presence of 120 uM carbonyl cyanide m-chlorophenyl-hydrazone; how it was run: as §3
[12] = tested on: Pseudomonas aeruginosa; assay: Antimicrobial activity against Pseudomonas aeruginosa isolate 6 obtained from cystic fibrosis patients after 16 to 20 hrs by broth microdilution method; how it was run: as §4
[13] = tested on: Pseudomonas aeruginosa; assay: Antimicrobial activity against Pseudomonas aeruginosa isolate 7 obtained from cystic fibrosis patients after 16 to 20 hrs by broth microdilution method in presence of 120 uM carbonyl cyanide m-chlorophenyl-hydrazone; how it was run: as §3
[14] = tested on: Pseudomonas aeruginosa; assay: Antimicrobial activity against Pseudomonas aeruginosa isolate 7 obtained from cystic fibrosis patients after 16 to 20 hrs by broth microdilution method; how it was run: as §4
[15] = tested on: Pseudomonas aeruginosa; assay: Antimicrobial activity against Pseudomonas aeruginosa isolate 8 obtained from cystic fibrosis patients after 16 to 20 hrs by broth microdilution method in presence of 120 uM carbonyl cyanide m-chlorophenyl-hydrazone; how it was run: as §3
[16] = tested on: Pseudomonas aeruginosa; assay: Antimicrobial activity against Pseudomonas aeruginosa isolate 8 obtained from cystic fibrosis patients after 16 to 20 hrs by broth microdilution method; how it was run: as §4
[17] = tested on: Pseudomonas aeruginosa; assay: Antimicrobial activity against Pseudomonas aeruginosa isolate 9 obtained from cystic fibrosis patients after 16 to 20 hrs by broth microdilution method in presence of 120 uM carbonyl cyanide m-chlorophenyl-hydrazone; how it was run: as §3
[18] = tested on: Pseudomonas aeruginosa; assay: Antimicrobial activity against Pseudomonas aeruginosa isolate 9 obtained from cystic fibrosis patients after 16 to 20 hrs by broth microdilution method; how it was run: as §4
[19] = tested on: Pseudomonas aeruginosa; assay: Antimicrobial activity against Pseudomonas aeruginosa isolate 10 obtained from cystic fibrosis patients after 16 to 20 hrs by broth microdilution method in presence of 120 uM carbonyl cyanide m-chlorophenyl-hydrazone; how it was run: as §1
[20] = tested on: Pseudomonas aeruginosa; assay: Antimicrobial activity against Pseudomonas aeruginosa isolate 10 obtained from cystic fibrosis patients after 16 to 20 hrs by broth microdilution method; how it was run: as §2
[21] = tested on: Pseudomonas aeruginosa; assay: Antimicrobial activity against Pseudomonas aeruginosa isolate 11 obtained from cystic fibrosis patients after 16 to 20 hrs by broth microdilution method in presence of 120 uM carbonyl cyanide m-chlorophenyl-hydrazone; how it was run: as §1
[22] = tested on: Pseudomonas aeruginosa; assay: Antimicrobial activity against Pseudomonas aeruginosa isolate 11 obtained from cystic fibrosis patients after 16 to 20 hrs by broth microdilution method; how it was run: as §2
[23] = tested on: Pseudomonas aeruginosa; assay: Antimicrobial activity against Pseudomonas aeruginosa isolate 12 obtained from cystic fibrosis patients after 16 to 20 hrs by broth microdilution method; how it was run: as §2
[24] = tested on: Pseudomonas aeruginosa; assay: Antimicrobial activity against Pseudomonas aeruginosa isolate 12 obtained from cystic fibrosis patients after 16 to 20 hrs by broth microdilution method in presence of 120 uM carbonyl cyanide m-chlorophenyl-hydrazone; how it was run: as §1
[25] = tested on: Pseudomonas aeruginosa; assay: Antimicrobial activity against Pseudomonas aeruginosa isolate 13 obtained from cystic fibrosis patients after 16 to 20 hrs by broth microdilution method in presence of 120 uM carbonyl cyanide m-chlorophenyl-hydrazone; how it was run: as §1
[26] = tested on: Pseudomonas aeruginosa; assay: Antimicrobial activity against Pseudomonas aeruginosa isolate 13 obtained from cystic fibrosis patients after 16 to 20 hrs by broth microdilution method; how it was run: as §2
[27] = tested on: Pseudomonas aeruginosa; assay: Antimicrobial activity against Pseudomonas aeruginosa isolate 14 obtained from cystic fibrosis patients after 16 to 20 hrs by broth microdilution method in presence of 120 uM carbonyl cyanide m-chlorophenyl-hydrazone; how it was run: as §1
[28] = tested on: Pseudomonas aeruginosa; assay: Antimicrobial activity against Pseudomonas aeruginosa isolate 14 obtained from cystic fibrosis patients after 16 to 20 hrs by broth microdilution method; how it was run: as §2
[29] = tested on: Pseudomonas aeruginosa; assay: Antimicrobial activity against Pseudomonas aeruginosa isolate 15 obtained from cystic fibrosis patients after 16 to 20 hrs by broth microdilution method in presence of 120 uM carbonyl cyanide m-chlorophenyl-hydrazone; how it was run: as §1
[30] = tested on: Pseudomonas aeruginosa; assay: Antimicrobial activity against Pseudomonas aeruginosa isolate 15 obtained from cystic fibrosis patients after 16 to 20 hrs by broth microdilution method; how it was run: as §2
[31] = tested on: Pseudomonas aeruginosa; assay: Antimicrobial activity against Pseudomonas aeruginosa isolate 16 obtained from cystic fibrosis patients after 16 to 20 hrs by broth microdilution method in presence of 120 uM carbonyl cyanide m-chlorophenyl-hydrazone; how it was run: as §1
[32] = tested on: Pseudomonas aeruginosa; assay: Antimicrobial activity against Pseudomonas aeruginosa isolate 16 obtained from cystic fibrosis patients after 16 to 20 hrs by broth microdilution method; how it was run: as §2
[33] = tested on: Pseudomonas aeruginosa; assay: Antimicrobial activity against Pseudomonas aeruginosa isolate 17 obtained from cystic fibrosis patients after 16 to 20 hrs by broth microdilution method in presence of 120 uM carbonyl cyanide m-chlorophenyl-hydrazone; how it was run: as §3
[34] = tested on: Pseudomonas aeruginosa; assay: Antimicrobial activity against Pseudomonas aeruginosa isolate 17 obtained from cystic fibrosis patients after 16 to 20 hrs by broth microdilution method; how it was run: as §4
[35] = tested on: Pseudomonas aeruginosa; assay: Antimicrobial activity against Pseudomonas aeruginosa isolate 18 obtained from cystic fibrosis patients after 16 to 20 hrs by broth microdilution method in presence of 120 uM carbonyl cyanide m-chlorophenyl-hydrazone; how it was run: as §3
[36] = tested on: Pseudomonas aeruginosa; assay: Antimicrobial activity against Pseudomonas aeruginosa isolate 18 obtained from cystic fibrosis patients after 16 to 20 hrs by broth microdilution method; how it was run: as §4

Row | SMILES | MIC [1] [µg/mL] | MIC [2] [µg/mL] | MIC [3] [µg/mL] | MIC [4] [µg/mL] | MIC [5] [µg/mL] | MIC [6] [µg/mL] | MIC [7] [µg/mL] | MIC [8] [µg/mL] | MIC [9] [µg/mL] | MIC [10] [µg/mL] | MIC [11] [µg/mL] | MIC [12] [µg/mL] | MIC [13] [µg/mL] | MIC [14] [µg/mL] | MIC [15] [µg/mL] | MIC [16] [µg/mL] | MIC [17] [µg/mL] | MIC [18] [µg/mL] | MIC [19] [µg/mL] | MIC [20] [µg/mL] | also measured
1 | O=C(N[C@H](CO)[C@H](O)c1ccc([N+](=O)[O-])cc1)C(Cl)Cl [CHLORAMPHENICOL] | 64 | 256 (≈ 792 µM) | 256 | 256 (≈ 792 µM) | 64 | 256 (≈ 792 µM) | 32 | 32 (≈ 99 µM) | 32 | 32 (≈ 99 µM) | 8 | 8 (≈ 24.8 µM) | 8 | 8 (≈ 24.8 µM) | 32 | 32 (≈ 99 µM) | 16 | 16 (≈ 49.5 µM) | 8 | 32 (≈ 99 µM) | MIC [21]: 32 µg/mL; MIC [22]: 32 µg/mL (≈ 99 µM); MIC [23]: 8 µg/mL (≈ 24.8 µM); MIC [24]: 8 µg/mL; MIC [25]: 8 µg/mL; MIC [26]: 32 µg/mL (≈ 99 µM); MIC [27]: 8 µg/mL; MIC [28]: 16 µg/mL (≈ 49.5 µM); MIC [29]: 8 µg/mL; MIC [30]: 8 µg/mL (≈ 24.8 µM); MIC [31]: 8 µg/mL; MIC [32]: 8 µg/mL (≈ 24.8 µM); MIC [33]: 8 µg/mL; MIC [34]: 8 µg/mL (≈ 24.8 µM); MIC [35]: 32 µg/mL; MIC [36]: 32 µg/mL (≈ 99 µM)
2 | CN(C)[C@@H]1C(O)=C(C(N)=O)C(=O)[C@@]2(O)C(O)=C3C(=O)c4c(O)cccc4[C@@](C)(O)[C@H]3C[C@@H]12 [TETRACYCLINE] | 8 | 8 (≈ 18 µM) | 8 | 8 (≈ 18 µM) | 8 | 8 (≈ 18 µM) | 8 | 8 (≈ 18 µM) | 8 | 8 (≈ 18 µM) | 8 | 8 (≈ 18 µM) | 8 | 8 (≈ 18 µM) | 8 | 16 (≈ 36 µM) | 8 | 8 (≈ 18 µM) | 8 | 8 (≈ 18 µM) | MIC [21]: 8 µg/mL; MIC [22]: 8 µg/mL (≈ 18 µM); MIC [23]: 8 µg/mL (≈ 18 µM); MIC [24]: 8 µg/mL; MIC [25]: 8 µg/mL; MIC [26]: 8 µg/mL (≈ 18 µM); MIC [27]: 8 µg/mL; MIC [28]: 8 µg/mL (≈ 18 µM); MIC [29]: 8 µg/mL; MIC [30]: 8 µg/mL (≈ 18 µM); MIC [31]: 8 µg/mL; MIC [32]: 8 µg/mL (≈ 18 µM); MIC [33]: 8 µg/mL; MIC [34]: 8 µg/mL (≈ 18 µM); MIC [35]: 8 µg/mL; MIC [36]: 16 µg/mL (≈ 36 µM)
